Measured values gathered from unrelated publications.
Protocols differ between the studies behind these lines.
Effect on: cell growth or viability

| Compound | cell line | test | setting | measurement | value |
| --- | --- | --- | --- | --- | --- |
| Nc1ccn([C@@H]2O[C@H](CO)[C@@H](O)C2(F)F)c(=O)n1 | HCCC9810 | CCK-8 | – | IC50 | 2030 nM |
| CO[C@H]1[C@H](O[C@H]([C@H]2O[C@@H](n3ccc(=O)[nH]c3=O)[C@H](O)[C@@H]2O)[C@H](NCCCNC(=O)[C@@H](NC(=O)[C@@H](NC(=O)N[C@H](C(=O)O)C(C)C)[C@@H]2CCN=C(N)N2)[C@@H](O)C(C)C)C(=O)O)O[C@H](CN)[C@H]1O | MDA-MB-453 | WST-1 | – | IC50 | > 35000 nM |
| COc1cc([C@@H]2c3cc4c(cc3[C@@H](O[C@@H]3O[C@@H]5CO[C@@H](C)O[C@H]5[C@H](O)[C@H]3O)[C@H]3COC(=O)[C@H]23)OCO4)cc(OC)c1O | SNU-638 | SRB | 72 h | IC50 | 590 nM |
| COc1cccc2c1C(=O)c1c(O)c3c(c(O)c1C2=O)C[C@@](O)(C(=O)CO)C[C@@H]3O[C@H]1C[C@H](N)[C@H](O)[C@H](C)O1 | MX1 | – | 96 h | IC50 | 22.5 nM |
| CO[C@H]1[C@H](O[C@H]([C@H]2O[C@@H](n3ccc(=O)[nH]c3=O)[C@H](O)[C@@H]2O)[C@H](NCCCNC(=O)[C@@H](NC(=O)[C@@H](NC(=O)N[C@H](C(=O)O)C(C)C)[C@@H]2CCN=C(N)N2)[C@@H](OC(=O)CCCCCCCCCCCCN(O)C(=N)N)C(C)C)C(=O)O)O[C@H](CN)[C@H]1O | MDA-MB-453 | WST-1 | – | IC50 | 880 nM |
| CN1CCC(NC2CCc3[nH]c4c(C(N)=O)ccc(-c5ccccc5Cl)c4c3C2)CC1 (stereo not shown) | MX1 | – | 96 h | IC50 | 19.5 nM |
| CCCCCCCCCCCCCCCCCCOc1cccc(CC(=O)OCC[N+](CC)(CC)CC)c1 | NCI-H460 | SRB | 10 µM | inhibition | 33% |
| Cc1cnc(CNC(=O)c2c(=O)c3ccc(N4CCCN(C)CC4)nc3n3c2sc2ccccc23)cn1 | HK-1 | MTS | 72 h | IC50 | 1000 nM |
| Cc1sc2c(c1C)C(c1ccc(Cl)cc1)=N[C@@H](CC(=O)NCCCCNC(=O)COc1cccc3c1C(=O)N(C1CCC(=O)NC1=O)C3=O)c1nnc(C)n1-2 (stereo partly shown) | MDA-MB-453 | CCK-8 | 72 h | IC50 | 2720 nM |
| N/C(=N\O)c1ccc(-c2cc(CNc3cccc4cccnc34)on2)cc1 | NCI-H460 | MTS | 72 h | IC50 | 95100 nM |
| COC(=O)[C@H]1[C@@H](O)[C@@]2(O)c3c(OC)cc(O[C@@H]4O[C@@H]([C@H](O)CO)CO[C@H]4OC)cc3O[C@@]2(c2ccc(OC)cc2)[C@@H]1c1ccccc1 | HK-1 | MTS | 72 h | IC50 | 5 nM |
| Cc1nc(Nc2ncc(C(=O)Nc3c(C)cccc3Cl)s2)cc(N2CC[C@H](O)C2)n1 | RS4-11 | ATP luminescence | 10 µM, 72 h | inhibition | 46% |
| C[C@H](Nc1ccc2c(c1)OCCn1cc(N3C(=O)OC[C@H]3C(F)F)nc1-2)C(N)=O | MDA-MB-453 | ATP luminescence | 5 days | EC50 | 45.7 nM |
